The values below come from ChEMBL document CHEMBL1137312, “Design and synthesis of a novel photoaffinity ligand for the dopamine and serotonin transporters based on 2beta-carbomethoxy-3beta-biphenyltropane” (J Med Chem, 2006).

The structures appear in SMILES notation. pKi: −log10 of the molar value. Activity calls are given as the source filed them. The calls are words filed in the database; no cut-off is given here.

The target in assay [1] is Sodium-dependent dopamine transporter (Rattus norvegicus, UniProt P23977). Briefly: Displacement of [3H]WIN-35428 from DAT in rat striatal membrane. In kind it is cell membranes, Striatum. The gist of the method: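 Competition binding against [3H]WIN 35 428 in rat striatal membranes. Ligand was used as free base, freshly prepared and kept in the dark. Ki from at least three independent experiments, each in triplicate. Values are mean ± SEM.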
Chain of Sodium-dependent dopamine transporter (P23977 whole entry): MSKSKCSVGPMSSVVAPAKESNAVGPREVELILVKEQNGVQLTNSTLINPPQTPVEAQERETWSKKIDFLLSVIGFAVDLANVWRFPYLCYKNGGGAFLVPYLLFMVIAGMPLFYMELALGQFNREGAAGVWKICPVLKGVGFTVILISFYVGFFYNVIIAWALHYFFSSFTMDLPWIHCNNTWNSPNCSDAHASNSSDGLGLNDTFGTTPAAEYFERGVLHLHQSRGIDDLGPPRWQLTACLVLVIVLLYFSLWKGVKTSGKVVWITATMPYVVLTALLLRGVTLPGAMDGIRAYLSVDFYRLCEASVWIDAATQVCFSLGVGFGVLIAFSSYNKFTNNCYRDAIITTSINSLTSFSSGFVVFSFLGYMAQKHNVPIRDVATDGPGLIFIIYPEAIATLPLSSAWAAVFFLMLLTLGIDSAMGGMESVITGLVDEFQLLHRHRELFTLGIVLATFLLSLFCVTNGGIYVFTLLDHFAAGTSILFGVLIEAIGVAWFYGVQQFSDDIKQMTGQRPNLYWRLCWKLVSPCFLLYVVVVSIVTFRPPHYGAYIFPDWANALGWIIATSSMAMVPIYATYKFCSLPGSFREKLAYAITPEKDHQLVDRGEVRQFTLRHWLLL
A general note: In a radioligand displacement assay an active substance lowers the binding of a labelled ligand.

Assay [2] deals with Sodium-dependent serotonin transporter (Rattus norvegicus, UniProt P31652). As to the kind of experiment: Displacement of [3H]citaloporam from SERT in rat brain. In kind it is tissue-based. The method, boiled down: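 Competition binding against [3H]citalopram in rat brain stem or midbrain membranes. Ligand was used as free base, freshly prepared and kept in the dark. Ki from at least three independent experiments, each in triplicate. Values are mean ± SEM.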
Chain of Sodium-dependent serotonin transporter (P31652 whole entry): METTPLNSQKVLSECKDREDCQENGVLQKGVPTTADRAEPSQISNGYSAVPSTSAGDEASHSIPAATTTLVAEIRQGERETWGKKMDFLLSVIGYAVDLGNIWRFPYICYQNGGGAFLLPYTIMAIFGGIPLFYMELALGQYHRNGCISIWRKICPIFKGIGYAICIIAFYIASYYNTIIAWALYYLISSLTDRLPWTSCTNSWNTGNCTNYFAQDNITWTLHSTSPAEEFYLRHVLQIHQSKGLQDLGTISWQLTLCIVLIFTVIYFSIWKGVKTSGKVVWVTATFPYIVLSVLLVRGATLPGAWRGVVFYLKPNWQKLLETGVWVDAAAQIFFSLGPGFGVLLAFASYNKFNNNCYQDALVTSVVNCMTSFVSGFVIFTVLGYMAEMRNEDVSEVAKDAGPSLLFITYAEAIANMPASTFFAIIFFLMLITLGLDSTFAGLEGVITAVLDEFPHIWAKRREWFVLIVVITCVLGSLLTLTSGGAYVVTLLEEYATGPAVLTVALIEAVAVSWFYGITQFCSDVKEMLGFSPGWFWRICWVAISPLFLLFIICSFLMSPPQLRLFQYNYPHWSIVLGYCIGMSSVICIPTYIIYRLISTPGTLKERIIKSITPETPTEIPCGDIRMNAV

The target of assay [3] is Sodium-dependent dopamine transporter (Homo sapiens) (UniProt Q01959). Briefly: Photo labeling activity at human DAT expressed in HEK293 cells. In kind it is cell-based. To be noted: tested as the 125I-labelled form. The method, boiled down:
(§1)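 HEK 293 cells expressing hDAT or hSERT were photolabeled with [125I] azido ligand (specific activity about 2000 mCi/µmol, radiochemical purity 99%). Cells were solubilized and lysates immunoprecipitated with DAT- or SERT-specific antisera. Read-out was SDS-PAGE and autoradiography, detecting labeled protein bands of 80 or 66 kDa.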

Assay [4] addresses Sodium-dependent serotonin transporter (Homo sapiens) (UniProt P31645). Briefly: Photo labeling activity at human SERT expressed in HEK293 cells in the presence of (-)cocaine. In kind it is cell-based. The following applies: tested as the 125I-labelled form. The method, boiled down: (§2)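 Cocaine-protection version of the photolabeling. HEK 293 cells expressing hDAT or hSERT were photolabeled with [125I] azido ligand in the presence of 10 µM (-)cocaine. Cells were solubilized and immunoprecipitated with transporter-specific antisera. Read-out was SDS-PAGE and autoradiography.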

Assay [5] has the same target. Briefly: Photo labeling activity at human SERT expressed in HEK293 cells. In kind it is cell-based. The following applies: tested as the 125I-labelled form. The method, boiled down:
as §1

Assay [6] concerns the target Sodium-dependent dopamine transporter (Homo sapiens) (UniProt Q01959). As to the kind of experiment: Photo labeling activity at human DAT expressed in HEK293 cells in the presence of (-)cocaine. It is filed as cell-based. To be noted: tested as the 125I-labelled form. The method, boiled down:
as §2

Chain of Sodium-dependent dopamine transporter (Homo sapiens) (Q01959 whole entry): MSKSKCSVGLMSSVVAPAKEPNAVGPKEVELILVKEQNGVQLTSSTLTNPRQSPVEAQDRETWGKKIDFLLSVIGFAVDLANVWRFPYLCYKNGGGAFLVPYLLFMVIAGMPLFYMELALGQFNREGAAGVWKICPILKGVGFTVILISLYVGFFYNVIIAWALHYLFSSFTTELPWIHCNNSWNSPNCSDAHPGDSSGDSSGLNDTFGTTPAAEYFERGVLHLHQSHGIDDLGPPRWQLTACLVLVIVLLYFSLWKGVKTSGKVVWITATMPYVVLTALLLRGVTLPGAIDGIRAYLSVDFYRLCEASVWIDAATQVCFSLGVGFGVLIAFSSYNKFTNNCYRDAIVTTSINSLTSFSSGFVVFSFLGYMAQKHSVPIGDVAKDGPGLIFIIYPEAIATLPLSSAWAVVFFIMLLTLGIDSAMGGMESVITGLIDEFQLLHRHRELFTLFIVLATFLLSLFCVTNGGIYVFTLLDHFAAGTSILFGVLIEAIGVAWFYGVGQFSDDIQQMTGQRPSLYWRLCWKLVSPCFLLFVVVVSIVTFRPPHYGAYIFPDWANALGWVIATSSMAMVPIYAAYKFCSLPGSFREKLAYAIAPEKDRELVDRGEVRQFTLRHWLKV
Chain of Sodium-dependent serotonin transporter (Homo sapiens) (P31645 whole entry, looked up): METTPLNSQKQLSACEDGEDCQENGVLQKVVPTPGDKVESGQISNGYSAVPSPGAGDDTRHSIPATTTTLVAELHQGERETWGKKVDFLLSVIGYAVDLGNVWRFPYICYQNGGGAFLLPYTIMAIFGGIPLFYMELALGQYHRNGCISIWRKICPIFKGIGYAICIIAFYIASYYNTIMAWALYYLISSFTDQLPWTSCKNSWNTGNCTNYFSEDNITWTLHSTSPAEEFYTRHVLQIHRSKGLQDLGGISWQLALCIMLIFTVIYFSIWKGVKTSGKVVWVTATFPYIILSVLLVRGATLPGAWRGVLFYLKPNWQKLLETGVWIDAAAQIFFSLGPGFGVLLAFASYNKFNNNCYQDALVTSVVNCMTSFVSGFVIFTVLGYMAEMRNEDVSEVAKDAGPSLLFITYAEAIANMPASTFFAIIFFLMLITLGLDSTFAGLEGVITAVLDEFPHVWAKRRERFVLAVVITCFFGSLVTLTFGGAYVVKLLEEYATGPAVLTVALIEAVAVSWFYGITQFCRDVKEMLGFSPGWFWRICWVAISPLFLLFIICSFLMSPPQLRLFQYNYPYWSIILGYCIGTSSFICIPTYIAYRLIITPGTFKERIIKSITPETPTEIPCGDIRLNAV

One may read the pKi as the negative decadic logarithm of the Ki, by convention in mol/L. Higher therefore signals a low Ki. For `COC(=O)[C@@H]1C2CCC(C[C@@H]1c1ccc(Br)cc1)N2C` (some centres undefined), the figures for the pKi in assay [1] and in assay [2] were 9.38 and 8.39, respectively.
On to `COC(=O)[C@@H]1C2CCC(C[C@@H]1c1ccc(-c3ccc(N=[N+]=[N-])c(I)c3)cc1)N2C` (some centres undefined), for which the result in assay [3] and in assay [5] was Active. Besides, the result in assay [4] and in assay [6] was inactive. Further, the pKi is 7.82 in assay [1] and 6.96 in assay [2].
For the compound `COC(=O)[C@@H]1C2CCC(C[C@@H]1c1ccc(-c3ccc(N)c(I)c3)cc1)N2C` (some centres undefined), the pKi in assay [1] is 6.87; in assay [2], 8.05.
Take `COC(=O)[C@@H]1C2CCC(C[C@@H]1c1ccc(-c3ccc([N+](=O)[O-])cc3)cc1)N2C` (some centres undefined): the pKi in assay [1] was 8.30; in assay [2], 7.29.
Taken in the same sequence, the figures for `COC(=O)[C@@H]1C2CCC(C[C@@H]1c1ccc(-c3ccc(N)cc3)cc1)N2C` (some centres undefined) were 7.89 and 5.97.
